Bioassay records deposited in PubChem by The Scripps Research Institute Molecular Screening Center.
PAD4 inh – human PAD4 inhibitors, primary screen, biochemical, fluorescence polarization, 1536-well format | recombinant PAD4, RCA probe fluorescence polarization | inhibition, % at 6.36 µM | 0.41% of 330,000 active;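 active = percent inhibition above a cutoff equal to the mean of all tested compounds plus 3 SD, cut at about 15% in these data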;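 also: 0% = PAD4 with RCA probe and DMSO and 100% = probe without PAD4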
mABHD4 FP – ABHD4 inhibitors, primary screen, biochemical, fluorescence polarization, mouse. purified mABHD4, FP-Rh probe fluorescence polarization. AID 720543, 2013. inhibition, % at 8.92 µM. (Lyso)-N-acylphosphatidylethanolamine lipase (Mus musculus), Q8VD66. 0.54% of 370,000 active;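 active = inhibition exceeding the mean over every tested compound plus 3 SD, cut at about 30% in these data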;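 also: 0% = plate median of compound wells and 100% = S159A mutant with DMSO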
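assay system = mABHD4 protein | compound dosing = single nominal dose of 8.92 µM, 0.89% DMSO final | read-out basis = percent inhibition of probe binding, normalized to plate controls | schedule = Enzyme–compound pre-incubation 45 min, then probe 60 min, both 25 °C | detection = fluorescence polarization, excitation 525 nm, emission 598 nm, BODIPY TMR filters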
PRMT1 FP inh – PRMT1 methyltransferase inhibitors, primary screen, biochemical, fluorescence polarization; Protein arginine N-methyltransferase 1 (Homo sapiens), Q99873; inhibition, % at 2.79 µM; recombinant PRMT1, activity-based probe fluorescence polarization; 1.3% of 370,000 active; AID 652257, 2013;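 active = inhibition above about 21% made by adding two undisclosed values, limit read from the data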
HTRA1 inh – HTRA1 serine protease inhibitors, primary screen, biochemical, fluorescence polarization, HTS. inhibition, % at 5.96 µM. 0.5% of 340,000 active. Q92743. recombinant HTRA1, FP-rhodamine activity-based probe. AID 504803, 2011; in the data active = inhibition above about 36%;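 also: 0% = enzyme with DMSO and 100% = wells lacking enzyme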
Target sequence (Q92743 whole entry, looked up): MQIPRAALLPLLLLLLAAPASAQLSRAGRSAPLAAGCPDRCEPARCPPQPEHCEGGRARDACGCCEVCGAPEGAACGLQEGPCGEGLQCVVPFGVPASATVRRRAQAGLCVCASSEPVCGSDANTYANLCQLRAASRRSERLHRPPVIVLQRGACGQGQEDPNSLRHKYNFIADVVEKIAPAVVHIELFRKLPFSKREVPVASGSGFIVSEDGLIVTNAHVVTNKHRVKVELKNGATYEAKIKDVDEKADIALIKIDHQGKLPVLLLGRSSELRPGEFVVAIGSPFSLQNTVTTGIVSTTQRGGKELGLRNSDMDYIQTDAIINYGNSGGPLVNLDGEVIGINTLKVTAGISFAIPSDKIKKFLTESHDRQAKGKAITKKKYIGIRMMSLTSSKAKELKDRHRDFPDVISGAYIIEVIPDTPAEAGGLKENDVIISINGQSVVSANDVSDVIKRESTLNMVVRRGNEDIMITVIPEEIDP
TCR-CD3 inh – inhibitors of human TCR-CD3 interaction, primary screen, biochemical, fluorescence, TAMRA-labeled TCR probe. T-cell receptor (TCR). inhibition, % at 9.4 µM. 0.37% of 360,000 active; in the data active = inhibition above about 19%;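 also: recombinant mutant TCR 2C K166C tagged with TAMRA read by polarization; 0% = receptor in buffer alone and 100% = receptor with positive control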
SIAE inh – human SIAE inhibitors, primary screen, biochemical, fluorescence polarization, FP-Rh probe, 1536-well HTS; Sialate O-acetylesterase (Homo sapiens), Q9HAT2; SIAE FP-Rh probe binding; inhibition, % at 9.66 µM; 0.69% of 370,000 active; AID 1053197, 2014;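 active = inhibition above a cutoff: mean of compounds within the control limits plus 3 SD of those, cut at about 17% in these data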;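 also: 0% = plate median of compound wells and 100% = probe without SIAE protein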
PRMT1 inh conf – PRMT1 methyltransferase inhibitors, confirmation, biochemical, fluorescence polarization, triplicate; AID 687036, 2013; 42% of 3,300 active; inhibition, % at 2.79 µM; shares compounds with PRMT1 FP inh; recombinant His-PRMT1, activity-based probe fluorescence polarization;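 active = mean inhibition across replicates above the hit cutoff derived for the earlier primary screen, cut at about 22% in these data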
* marks the source's active call; other numbers are inactive results; x = no result shown. Rows were chosen to be rich in hits. Some 2.9% of all compounds tested hit in one or more screens of this group.

SMILES | PAD4 inh | mABHD4 FP | PRMT1 FP inh | HTRA1 inh | TCR-CD3 inh | SIAE inh | PRMT1 inh conf
CC(=O)Nc1ccc(SCC(=O)c2cc(C)ccc2C)cc1 | 9.1 | -3.6 | 28.6* | -9.9 | 10.1 | -8.8 | 24.8*
CCOc1ccc(N=c2scc(-c3ccc(OC)cc3)n2CCO)cc1 | -1.6 | 3.1 | 25.9* | 1.6 | -7.4 | 2.5 | -1.0
COc1cccc(C(=O)Oc2c(CN3CCOCC3)cc(Cl)c3cccnc23)c1 | 0.5 | 8.8 | 0.0 | 35.5 | -3.6 | -1.1 | x
CCC12OC(=N)C(C#N)(C1C)C(C#N)(C#N)C(c1ccccc1)O2 (centres undefined) | 3.0 | 2.4 | 28.4* | 4.9 | 7.3 | 7.0 | 30.2*
CCOC(=O)C1=C(C)N=c2s/c(=C/c3ccc(OCC(=O)O)c(OC)c3)c(=O)n2C1c1ccc(Cl)cc1 (centres undefined) | 8.2 | -31.4 | 34.2* | -41.1 | -1.8 | -27.6 | 22.2*
COC(=O)c1ccc(Sc2ccc(C)cc2)c(N)c1 | 1.5 | 5.1 | 0.5 | -11.9 | 1.7 | 5.3 | x
CCOC(=O)[C@]12CCCC=C1N(Cc1ccc(OC)cc1)C(=O)[C@@H]2CC(=O)NCc1cccc2ccccc12 | x | -20.6 | -3.7 | x | x | 2.9 | x
O=S1(=O)C=CCN1Cc1cn(Cc2ccccc2)nn1 | x | -2.5 | -2.2 | x | x | 1.9 | x
COC(=O)C1=C(C)N(C)C(=NCc2ccc(OC)cc2)NC1c1cccc(C(F)(F)F)c1 (centres undefined) | x | 8.3 | -4.3 | x | 5.7 | 5.2 | x
O=C(NNc1nc2cc3c(cc2s1)OCCO3)c1ccc(F)cc1 | -4.0 | 13.4 | 32.8* | 14.5 | -0.8 | 0.0 | -0.9
O=C1NCCCc2c1oc1ccc(O)cc21 | -0.4 | -5.4 | -2.9 | -3.2 | -2.1 | 5.1 | x
O=C(COC(=O)c1ccc2ncsc2c1)NC(=O)c1ccccc1 | 3.7 | 4.0 | 26.9* | 2.1 | -0.5 | -3.9 | 2.2
CCOC(=O)N1C(=O)C[C@](Sc2ccc(OC)cc2)(C(=O)N2CCN(c3ncccn3)CC2)[C@H]1c1ccc(OC)cc1 | x | -0.5 | 40.9* | x | x | 5.6 | 32.7*
O=C(NC(=S)Nc1ccccc1[N+](=O)[O-])c1ccccc1Cl | -5.3 | -7.8 | -1.0 | 1.3 | -3.3 | -7.3 | x
CC(C)OC(=O)c1ccc(NC(=O)c2ccccc2)cc1 | -0.5 | -9.8 | -1.0 | -21.0 | -10.4 | -0.4 | x
N#C/C(=C(/O)c1ccccc1F)c1nc2cc(C(F)(F)F)ccc2s1 | 2.8 | 10.8 | 3.1 | -10.3 | -0.1 | 2.8 | x
COC(=O)C1CN(CCO)CCS(=O)(=O)N1Cc1cccc(Cl)c1 (centres undefined) | x | 2.4 | -2.5 | x | x | -7.4 | x
CCc1nc(C)cn1S(=O)(=O)c1cc(C)c(OC)cc1C | 4.0 | 2.1 | -0.3 | -1.1 | 2.3 | -1.6 | x
O=[N+]([O-])c1ccc(O)c(N=Cc2sc3ccccc3c2O)c1 | -11.3 | 11.9 | 65.9* | 29.9 | 0.5 | -16.0 | 44.5*
Cc1ccc(CN(Cc2ccccc2)C(=S)NCC(=O)NCc2cccnc2)o1 | -6.7 | 3.1 | 32.6* | 7.7 | -0.9 | -5.3 | 2.6
CC(=O)N1CCc2c1cccc2S(=O)(=O)NC(CC(C)C)C(=O)Nc1ccc(Cl)c(Cl)c1 (centres undefined) | x | -1.2 | 0.3 | x | x | -3.0 | x
CC(C1=CCCCC1)c1cnn(C)c1 (centres undefined) | x | -2.4 | -5.6 | x | x | 1.2 | x
COC(=O)c1ccc2nc(-c3ccco3)c(Cc3cccc(Cl)c3)n2c1 | x | -3.0 | 25.1* | x | -4.9 | -0.1 | 7.8
O=C(N/N=C/c1cc2c(cc1[N+](=O)[O-])OCO2)c1ccc2c(c1)OCO2 | -1.2 | 10.1 | 15.8 | 0.4 | -8.9 | -3.9 | x
CCOC(=O)C1=C(C)N=c2s/c(=C\c3ccc(OCC(=O)O)cc3)c(=O)n2C1c1ccc(Cl)cc1 (centres undefined) | x | -49.6 | 30.1* | -52.0 | 7.0 | -23.7 | 10.4
C=CCN1CCc2nc(N)sc2CC1 | x | 6.2 | 61.1* | 15.2 | 11.5 | 3.0 | 11.4
